The record followed here is ChEMBL document CHEMBL1130080, “Structure-activity relationships of diverse Annonaceous acetogenins against multidrug resistant human mammary adenocarcinoma (MCF-7/Adr) cells” (J Med Chem, 1997).

In brackets after ≈: the same amount, converted by molar mass.

The test system of data set [1] is NCI/ADR-RES. In words: Cytotoxicity against MCF-7/Adr cells. Format: functional, cell-based, Homo sapiens. The method in brief: (§1)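 MCF-7/Adr cells kept in RPMI with 10% heat-inactivated FCS and 1% pen/strep, plated at 15 000 cells/mL on poly(D-lysine)-coated plates, left overnight at 37 °C. Day 1: compound added in 95% ethanol (1% by volume). Incubated 6 more days, growth read by BCA protein assay (A570), normalized to vehicle wells, n = 4. IC50 from linear regression through three points spanning 50%; R value from that regression.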

Data set [2] is described as follows: Bullaticin index relates the IC50 values by normalizing to the value of bullatacin for easy comparison. It is filed as ADME. Summed up: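 Index is IC50 of each compound divided by bullatacin's IC50, from the same 6-day BCA protein growth assay in MCF-7/Adr cells, n = 4.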
Data set [3] is described as follows: Statistical significance of IC 50 values; Expressed as R value. It is filed as ADME. Summed up: as §1

The IC50 is the concentration that gives 50% inhibition. A high value points to a need for much substance. In data set [1], `CCCCCCCCCCCC[C@@H](O)[C@H](O)CC[C@H](O)[C@@H]1CC[C@@H](CCC[C@H](O)[C@@H](O)CC[C@@H](O)CC2=C[C@H](C)OC2=O)O1` showed an IC50 above 1 µg/mL.
As for `CCCCCCCCCCCC[C@@H](O)[C@H]1CC[C@H]([C@H]2CC[C@H]([C@H](O)CCCCCC[C@@H](O)CC3=C[C@H](C)OC3=O)O2)O1`, in data set [1], the IC50 is above 1 µg/mL.
The same measure, in the same setting: the result for `CCCCCCCCCCCC[C@H](O)[C@@H](O)CC[C@H](O)[C@@H]1CC[C@@H](CCC[C@H](O)[C@@H](O)CC[C@@H](O)CC2=C[C@H](C)OC2=O)O1` reads above 1 µg/mL.
Turning to `CCCCCCCCCCCC[C@@H](O)[C@H]1CC[C@H]([C@H]2CC[C@H]([C@H](O)CC[C@H](O)CCCCCCCCC3=C[C@H](C)OC3=O)O2)O1`, the Bullatacin index in data set [2] came out at 67.2. This molecule showed an Activity in data set [3] of 1. The molecule further yielded an IC50 in data set [1] of 1.4 µg/mL (≈ 2.2 µM).
On to `CCCCCCCCCCCC/C=C\CC[C@@H](O)[C@H](O)CC[C@H](O)[C@@H]1CC[C@@H](CCCCC[C@@H](O)CC2=C[C@H](C)OC2=O)O1`, for which, in data set [2], the Bullatacin index was 5.26. In data set [3], this molecule showed an Activity of 0.98.
In turn, `CCCCCCCCCCCC[C@@H](O)[C@H]1CC[C@H]([C@H](O)CCCC[C@H](O)CCCCC[C@@H](O)CC2=C[C@H](C)OC2=O)O1` [ANNONACIN] gave a Bullatacin index in data set [2] of 4.19. Further, in data set [3], the Activity turned out to be 0.99.
For the molecule `CCCCCCCCCC[C@@H](O)[C@@H]1CC[C@@H]([C@@H]2CC[C@@H]([C@H](O)CCCCCCCCCC(O)CC3=CC(C)OC3=O)O2)O1` (stereo not given in full) [BULLATACIN], in data set [2], the Bullatacin index is reported as 1. Besides, the Activity in data set [3] worked out at 0.97. In data set [1], this molecule yielded an IC50 of 10.8 µg/mL (≈ 17.7 µM).
With `CCCCCCCCCC[C@H](O)[C@H]1CC[C@H]([C@H](O)CC[C@H](O)[C@@H]2CC[C@@H](CCCCCCC[C@@H](O)CC3=C[C@H](C)OC3=O)O2)O1` [BULLATALICIN], the Bullatacin index in data set [2] came out at 4.72. Also, the Activity in data set [3] is 0.98.
In data set [2], `COc1cccc2c1C(=O)c1c(O)c3c(c(O)c1C2=O)C[C@@](O)(C(=O)CO)C[C@@H]3O[C@H]1C[C@H](N)[C@H](O)[C@H](C)O1` [DOXORUBICIN] gave a Bullatacin index of 258.5. Moreover, the Activity in data set [3] turned out to be 1. In addition, in data set [1], the midpoint of inhibition, the IC50, lay at 5.37 µg/mL (≈ 9.88 µM).
Take `CCCCCCCCCCCCCC[C@@H](O)[C@H](O)CC[C@H](O)[C@@H]1CC[C@@H](CCCCC[C@@H](O)CC2=C[C@H](C)OC2=O)O1` [GIGANTETROCIN A]: the Bullatacin index in data set [2] stood at 0.5. The molecule further showed an Activity in data set [3] of 0.97.
Consider `CCCCC[C@H](O)CCCC[C@H](O)[C@H]1CC[C@H]([C@H]2CC[C@H]([C@H](O)CCCCCCCCCCCCC3=C[C@H](C)OC3=O)O2)O1` [MOTRILIN], for which the Bullatacin index in data set [2] is on record as 1.23. Moreover, in data set [3], the Activity amounted to 0.99.
As to `CCCCCCCCCCCC[C@H](O)[C@H]1CC[C@H]([C@H]2CC[C@H]([C@H](O)CCCCCCCC[C@@H](O)CC3=C[C@H](C)OC3=O)O2)O1` [SQUAMOTACIN], in data set [2], the Bullatacin index came to 6.79. The molecule also registered an Activity in data set [3] of 1.
In the same order, the values of `CCCCCCCCCC[C@@H](O)[C@@H]1CC[C@H]([C@H](O)CC[C@H](O)[C@@H]2CC[C@@H](CCCCCCC[C@@H](O)CC3=C[C@H](C)OC3=O)O2)O1` [SYLVATICIN] are 2.76 and 0.94.
The molecule `CCCCCCCCCC[C@@H](O)[C@H]1CC[C@@H]([C@H]2CC[C@H]([C@H](O)CCCCCCCCCC[C@@H](O)CC3=C[C@H](C)OC3=O)O2)O1` [TRILOBACIN] yielded a Bullatacin index in data set [2] of 2.89. Further, the Activity in data set [3] was 0.98. In addition, in data set [1], inhibition was half-maximal at 59.9 µg/mL (≈ 96.2 µM) (IC50).
In the same order, the values of `CC[C@]1(O)C[C@@H]2CN(CCc3c([nH]c4ccccc34)[C@@](C(=O)OC)(c3cc4c(cc3OC)N(C)[C@H]3[C@@](O)(C(=O)OC)[C@H](OC(C)=O)[C@]5(CC)C=CCN6CC[C@]43[C@@H]65)C2)C1` [VINBLASTINE] are 18.8, 1 and 390 µg/mL (≈ 481 µM).
In the same order, the values of `CC[C@]1(O)C[C@H]2CN(CCc3c([nH]c4ccccc34)[C@@](C(=O)OC)(c3cc4c(cc3OC)N(C=O)[C@H]3[C@@](O)(C(=O)OC)[C@H](OC(C)=O)[C@]5(CC)C=CCN6CC[C@]43[C@@H]65)C2)C1` [VINCRISTINE] are 141.3, 1 and 2.93 µg/mL (≈ 3.55 µM).
